# Bioassay records from PubChem.
# CHRM5 PAM: positive allosteric modulators of human muscarinic M5 receptor; P08912; CHO-K1 hM5, Fluo-8 calcium, ACh EC20 PAM; 0% = ACh EC20, 100% = ACh EC100; activation, % at 3 µM; 0.3% of 360,000 active;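 active = activation above the run cutoff, the mean activation of all test compounds plus 3 SD, cut at about 18% in these data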
# Target sequence (P08912 whole entry, looked up): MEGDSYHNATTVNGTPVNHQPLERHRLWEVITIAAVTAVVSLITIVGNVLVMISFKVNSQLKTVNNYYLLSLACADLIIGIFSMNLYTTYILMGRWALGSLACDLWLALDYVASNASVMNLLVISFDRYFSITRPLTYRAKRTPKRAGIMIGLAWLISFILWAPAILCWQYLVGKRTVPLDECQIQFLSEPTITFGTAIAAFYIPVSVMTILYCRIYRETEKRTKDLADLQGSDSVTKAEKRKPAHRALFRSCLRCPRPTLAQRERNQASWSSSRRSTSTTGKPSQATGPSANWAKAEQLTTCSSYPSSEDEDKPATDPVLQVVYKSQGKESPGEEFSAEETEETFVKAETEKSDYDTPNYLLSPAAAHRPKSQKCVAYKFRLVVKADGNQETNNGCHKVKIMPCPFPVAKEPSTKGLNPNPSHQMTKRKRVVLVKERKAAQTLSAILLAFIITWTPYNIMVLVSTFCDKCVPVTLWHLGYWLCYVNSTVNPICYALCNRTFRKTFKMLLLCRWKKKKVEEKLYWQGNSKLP
#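 Replicates: One well per compound, no replicates | System: Human M5 receptor in CHO-K1 cells | Benchmarks: Low control EC20 acetylcholine (0%), high control EC100 acetylcholine (100%) | Probe or stimulus: Acetylcholine, EC20 level | Times: Fluo-8 loading 80 min at 37 °C plus 30 min room temperature | Signal: Intracellular calcium via Fluo-8 fluorescence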
# M4 PAM: positive allosteric modulators of human muscarinic M4 receptor; P08173; CHO-K1 hM4/Gqi5, Fluo-8 calcium fluorescence, ACh EC20; 0% = ACh EC20, 100% = maximal ACh; activation, % at 3 µM; 0.4% of 360,000 active; AID 624126;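 active = activation above its plate's cutoff, the mean activation of sample wells plus 3 SD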
# CHRM5 antagonist: antagonists of human muscarinic M5 receptor (CHRM5). P08912. AID 624040. inhibition, % at 3 µM. 0.59% of 360,000 active. CHO-hM5 cells, Fluo-8 calcium fluorescence, ACh EC80;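 active = inhibition above a per-plate cutoff, the mean of that plate's test compounds plus 3 SD, cut at about 27% in these data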;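 also: 0% = acetylcholine EC80 with DMSO and 100% = DMSO without agonist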
# CHRM4 antagonist: antagonists of human muscarinic M4 receptor (CHRM4) | CHO-hM4 cells, ACh EC80, Fluo-8 calcium fluorescence | 0.73% of 360,000 active | inhibition, % at 3 µM | P08173;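 active = inhibition above its plate's cutoff, the mean inhibition of sample wells plus 3 SD, cut at about 27% in these data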;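 also: 0% = acetylcholine EC80 with DMSO and 100% = DMSO without agonist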
# M4 ag: CHRM4 agonism in calcium assay. CHO-K1 hM4/Gqi5, Fluo-8 calcium fluorescence; vehicle 0%, full acetylcholine response 100%. activation, % at 3 µM. 0.14% of 360,000 active. AID 624127;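 active = activation above the run mean over all test wells plus 3 SD, cut at about 32% in these data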;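 also: peak over basal fluorescence ratio per well then scaled between controls; 0% = DMSO wells and 100% = acetylcholine at EC100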
# M5 ag: agonists of human muscarinic M5 receptor (CHRM5) | P08912 | CHO-K1 hM5 cells, Fluo-8 calcium fluorescence; 0% DMSO wells, 100% maximal acetylcholine response | activation, % at 3 µM | 0.19% of 360,000 active | AID 624037;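 active = activation above the run's mean over test compounds plus 3 SD, cut at about 23% in these data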;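 also: signal is peak over basal fluorescence ratio across the kinetic read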
# Numbers without * were called inactive. In the library only some 1.8% were active in any assay of this set; here they are far more common.
SMILES,CHRM5 PAM,M4 PAM,CHRM5 antagonist,CHRM4 antagonist,M4 ag,M5 ag
CN(C)CCCN(C(=O)c1ccc(C(=O)c2ccccc2)cc1)c1nc2cc3c(cc2s1)OCCO3,-5.0,1.8,28.3*,-11.4,12.1,-6.3
Brc1ccc(CNc2ccc3ncccc3c2)cc1,-24.0,-12.3,31.7*,25.4,7.5,-13.5
O=C(NCc1ccc2c(c1)OCO2)c1nnc(Cc2ccc(F)cc2)o1,-5.2,8.8,-3.2,-4.7,1.7,0.3
O=C(Nc1cccc(C(F)(F)F)c1)c1ccc2sc([C@H]3C[C@H](O)[C@@H](CO)O3)nc2c1,-0.3,-3.1,7.3,0.1,1.6,2.6
Cc1cc(Oc2ccc(N)cn2)ccc1Cl,1.3,0.4,31.2*,17.8,7.9,23.7*
COc1ccc(Br)c(Cn2c(C)c(C(=O)NCc3cccc([N+](=O)[O-])c3)sc2=O)c1,-12.2,-15.9,1.9,30.8*,5.4,0.8
CCCCCCCCCCCCN1[C@@H](CC(=O)OC)c2cc(F)cc(F)c2S1(=O)=O,6.4,26.1*,1.0,-3.6,1.1,0.6
C[C@H](CO)N1C[C@H](C)[C@@H](CN(C)Cc2ccc(F)cc2)Oc2ncc(Br)cc2C1=O,-0.3,-4.2,2.1,7.8,0.5,-1.5
COc1ccc(C(c2nnnn2C(C)(C)C)N2CCN(C/C=C/c3ccccc3)CC2)cc1 (configuration not stated),-22.1,-9.4,15.7,4.2,0.8,-7.8
Cc1ccc(S(=O)(=O)N2CCOC23CCN(C(=O)C(=O)NCc2ccccc2)CC3)cc1,2.1,4.9,1.1,-8.8,2.1,-3.3
CC1(C)Cc2c(sc3nc(N/N=C/c4ccccc4)[nH]c(=O)c23)CO1,25.0*,8.6,24.0,1.1,2.3,8.6
CCCCCC(=O)Nc1cc(S(=O)(=O)N2CCOCC2)ccc1N1CCCCC1,1.9,-1.2,1.8,2.1,-1.9,2.4
COc1cc(NC(=O)CN2C(=O)C(c3ccccc3)=NC23CCCCCC3)cc(OC)c1,3.7,21.2*,-0.6,-2.9,2.4,-0.5
O=C(O)C1(c2ccccc2)CCN(S(=O)(=O)c2ccc(Br)cc2)CC1,-1.0,0.6,4.2,-9.2,0.0,3.6
CC1Cc2cc(/C(O)=C3/C(=O)C(=O)N(CCCn4ccnc4)C3c3cccc([N+](=O)[O-])c3)ccc2O1 (configuration not stated),-0.1,5.1,4.7,-4.9,2.4,-6.5
Cc1ccc(C(=O)c2coc3c2C(=O)C(=O)c2ccccc2-3)cc1,-14.7,1.8,35.7*,-3.9,4.3,-4.1
CCC(=O)c1ccccc1OCCCN1CCC(Cc2ccccc2)CC1,-28.3,-17.9,11.8,41.8*,23.8,-11.2
CCN(C(=O)C1CCN(c2nc(-c3ccc(OC)cc3)no2)CC1)c1ccc(OC)cc1,-20.3,-6.6,28.3*,-3.7,12.7,6.5
CCCC(=O)Nc1cc(Cl)ccc1C,5.5,3.0,-4.2,-9.4,0.2,0.2
Cc1cccc(N2CCN(C(=O)CN3C(=O)NC(C)(C4CC4)C3=O)CC2)c1C (configuration not stated),0.1,4.6,4.4,-4.7,9.2,4.8
Cc1cccc(N(C)C(=O)C2CCCN2S(=O)(=O)c2cccc3nsnc23)c1 (configuration not stated),2.3,9.1,-1.4,28.6*,0.2,3.0
CC(C)Cn1c(N)c(C(=O)COC(=O)CC23CC4CC(CC(C4)C2)C3)c(=O)n(C)c1=O,-12.7,-6.5,19.2,36.7*,1.8,3.7
CCOc1ccc(NC(=NCc2ccc3c(c2)OCO3)SC2CC(=O)N(c3ccc(OCC)cc3)C2=O)cc1 (configuration not stated),18.6*,8.0,-9.9,-0.5,0.3,-4.4
O=C(O)c1ccccc1SCCS(=O)(=O)c1ccc(Cl)cc1Cl,2.0,4.7,2.2,5.1,1.2,-3.4
CCO[C@@H]1OC(C(=O)N2CCCCCCC2)=C[C@H](C2CCCCC2)[C@H]1CCCO,5.8,1.9,9.8,-8.1,1.7,1.3
SMILES,CHRM5 PAM,M4 PAM,CHRM5 antagonist,CHRM4 antagonist,M4 ag,M5 ag
c1ccc(-c2noc(-c3cccc4ccccc34)n2)cc1,8.1,16.0*,4.0,-9.6,0.4,-0.5
CCCN(CC#CC(O)(c1ccccc1)c1cccnc1)CCC (configuration not stated),-9.9,-5.5,-3.6,4.9,0.1,-10.7
COc1cc(Cl)ccc1NC(=S)N(CCN1CCOCC1)C1CCN(C(C)=O)CC1,4.9,-12.3,-0.2,61.4*,0.1,-2.2
CCOC(=O)CSc1nnc(CNC(=O)c2ccc([N+](=O)[O-])cc2)n1C,21.9*,12.9,-6.1,-10.2,1.3,4.6
O=C(c1ccccc1)N1CCCc2ccccc21,9.8,0.5,-10.9,-2.0,0.5,-2.3
CC1CCN(CC(=O)Nc2ccccc2-c2ccccc2)CC1,-24.3,-12.7,9.3,27.2*,-2.4,-6.2
N=C(N)c1ccc(OCCCCCOc2ccc(C(=N)N)cc2)cc1,-7.5,-14.2,6.3,30.7*,0.0,-1.6
Cc1ccc(-c2nn3c(-c4ccccc4)nnc3o2)cc1,-3.5,2.5,-0.4,-17.1,0.2,-0.6
CN1C(=O)CSC1=Nc1cccc(C(=O)O)c1,2.5,0.1,6.0,3.8,1.6,-3.5
S=C(c1ccc(N2CCCC2)c(Br)c1)N1CCCCC1,1.9,-8.3,12.3,-2.0,-0.1,-6.9
Cc1nc2ccccc2c(=O)n1NC(=O)c1cccc(Cl)c1,-11.2,-10.9,19.6,27.6*,15.3,0.9
CCN1C(=O)[C@H]2[C@@H](c3ccc(-c4cccc(Cl)c4)c(OC)c3)N3CCC[C@@]3(C(=O)OC)[C@H]2C1=O,1.5,-8.3,9.4,4.0,4.7,1.9
CCNC(=O)NC(=O)CSc1ccc(S(=O)(=O)N2CCCCC2)cn1,-2.5,-3.3,3.8,-2.7,0.4,-0.7
COc1cccc(-c2sc3ccccc3c2-c2ccc(OCCN(C)C)cc2)c1,-14.6,1.6,22.3,47.4*,9.4,-7.2
O=C(NCCCN1CCCC1)c1ccc2c(c1)N(Cc1ccc(F)cc1)C(=O)c1ccccc1S2=O (configuration not stated),-1.9,-7.6,7.7,-0.8,1.1,-9.1
Cc1noc(C)c1S(=O)(=O)N1CCC(C(=O)O)CC1,-2.3,5.3,4.1,-6.6,1.7,4.4
Cc1cccc(N(C)S(=O)(=O)c2cc3c(cc2C)n(C)c(=O)c(=O)n3C)c1,-4.1,-7.4,6.2,-1.3,4.3,-1.9
COc1ccc(-c2nnc3n2N=C(C)CS3)cc1,-2.2,-5.0,8.5,13.9,-0.6,0.0
Cc1ccc2c(c1)C(c1ccc(F)cc1)N(C(=O)c1ccccc1Br)CC(=O)N2 (configuration not stated),-3.2,-17.5,2.3,65.7*,13.6,0.7
CCc1ccc(OCC(=O)NNC(=O)c2cnccn2)c(Br)c1,3.4,20.4*,-5.2,-18.7,1.1,-5.5
CN(C)CCC(Oc1ccccc1OCc1ccccc1)c1ccccc1 (configuration not stated),-33.3,-54.8,27.8*,-0.9,26.9,-10.0
